According to ChEMBL document CHEMBL1134399 (J Med Chem, 2001):
Where a SMILES comes first, the peptide text is derived from it. Bridges are numbered along the chain shown (N, C = ends). [ ]: non-standard residue; d: D form. Phe(4-CF3) = N[C@@H](Cc1ccc(C(F)(F)F)cc1)C(=O)O; 2Nal = N[C@@H](Cc1ccc2ccccc2c1)C(=O)O; 3Pal = N[C@@H](Cc1cccnc1)C(=O)O; NMeK = CN[C@@H](CCCCN)C(=O)O

Columns and labels:
[1] = biological target: Somatostatin receptor type 1 (Homo sapiens, UniProt P30872); test: Ability to displace [125 I]labelled Tyr11-somatostatin from human hsst-1 receptor expressed on CHO cells; assay type: cell-based
How it was run: (§1)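 Membranes from stably transfected CHO-K1 clones, prepared in ice-cold 50 mM Tris-HCl and resuspended in 10 mM Tris-HCl. Stopped by filtration through PEI-soaked GF/C filters. Nonspecific binding taken with 1.0 μM SRIF. Ki ± SEM from concentration-dependent displacement.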

[2] = biological target: Somatostatin receptor type 4 (Homo sapiens, UniProt P31391); test: Ability to displace [125 I]labelled Tyr11-somatostatin from human hsst-4 receptor expressed on CHO cells; assay type: cell-based; how it was run: as §1
[3] = biological target: Somatostatin receptor type 5 (Homo sapiens, UniProt P35346); test: Ability to displace [125 I]labelled Tyr11-somatostatin from human hsst-5 receptor expressed on CHO cells; assay type: cell-based; how it was run: as §1
[4] = biological target: Somatostatin receptor type 2 (Homo sapiens, UniProt P30874); test: Ability to displace [125 I]labelled Tyr11-somatostatin from human hsst-2 receptor expressed on CHO cells; assay type: cell-based
[5] = biological target: Somatostatin receptor type 3 (Homo sapiens, UniProt P32745); test: Ability to displace [125 I]labelled Tyr11-somatostatin from human hsst-3 receptor expressed on CHO cells; assay type: cell-based; how it was run: as §1
Somatostatin receptor = test: Antagonism of in vitro SRIF inhibition of GH release from rat pituitary cells in culture; assay type: functional, cell-based; conditions: pituitary gland cell
How it was run: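 Dispersed anterior pituitary cells from adult male rats, cultured 4–5 days at 37 °C. Six doses per plate, triplicate wells. GH measured by double antibody RIA. Antagonist IC50 versus SRIF is the mean ± SEM of n dose-response curves.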

Somatostatin receptor type 3, sequence (P32745 whole entry): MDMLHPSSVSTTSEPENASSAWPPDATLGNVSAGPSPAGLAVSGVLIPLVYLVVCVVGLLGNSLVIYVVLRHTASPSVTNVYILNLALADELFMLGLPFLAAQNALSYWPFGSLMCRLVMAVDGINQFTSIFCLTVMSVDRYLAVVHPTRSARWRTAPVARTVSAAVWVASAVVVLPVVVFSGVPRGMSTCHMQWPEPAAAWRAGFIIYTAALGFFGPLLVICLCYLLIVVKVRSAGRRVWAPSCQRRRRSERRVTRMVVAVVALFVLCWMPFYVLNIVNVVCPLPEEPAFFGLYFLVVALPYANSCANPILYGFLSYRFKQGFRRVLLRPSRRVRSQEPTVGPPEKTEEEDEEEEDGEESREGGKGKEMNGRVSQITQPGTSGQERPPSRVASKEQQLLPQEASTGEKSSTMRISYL
Somatostatin receptor type 1, sequence (P30872 whole entry): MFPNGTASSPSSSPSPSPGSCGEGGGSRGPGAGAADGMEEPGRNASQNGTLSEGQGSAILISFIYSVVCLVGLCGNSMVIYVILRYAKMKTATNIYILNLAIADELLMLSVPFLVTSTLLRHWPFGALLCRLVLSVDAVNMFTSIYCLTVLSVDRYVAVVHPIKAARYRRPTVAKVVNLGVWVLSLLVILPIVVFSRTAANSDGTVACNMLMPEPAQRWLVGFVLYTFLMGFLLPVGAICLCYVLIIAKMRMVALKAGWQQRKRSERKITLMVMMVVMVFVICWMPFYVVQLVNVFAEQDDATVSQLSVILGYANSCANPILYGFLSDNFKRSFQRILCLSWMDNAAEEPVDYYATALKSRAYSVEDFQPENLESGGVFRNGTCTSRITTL
Somatostatin receptor type 4, sequence (P31391 whole entry): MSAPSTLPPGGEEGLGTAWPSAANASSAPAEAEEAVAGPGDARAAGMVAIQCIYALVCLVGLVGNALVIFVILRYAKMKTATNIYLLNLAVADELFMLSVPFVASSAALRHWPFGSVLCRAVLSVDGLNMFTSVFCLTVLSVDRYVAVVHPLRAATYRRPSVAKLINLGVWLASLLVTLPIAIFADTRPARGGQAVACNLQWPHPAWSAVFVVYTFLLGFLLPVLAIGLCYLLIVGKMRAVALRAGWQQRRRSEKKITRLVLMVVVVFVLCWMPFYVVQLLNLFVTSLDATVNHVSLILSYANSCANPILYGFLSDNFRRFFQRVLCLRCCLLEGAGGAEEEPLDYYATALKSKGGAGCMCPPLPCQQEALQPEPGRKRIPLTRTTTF
Somatostatin receptor type 2, sequence (P30874 whole entry): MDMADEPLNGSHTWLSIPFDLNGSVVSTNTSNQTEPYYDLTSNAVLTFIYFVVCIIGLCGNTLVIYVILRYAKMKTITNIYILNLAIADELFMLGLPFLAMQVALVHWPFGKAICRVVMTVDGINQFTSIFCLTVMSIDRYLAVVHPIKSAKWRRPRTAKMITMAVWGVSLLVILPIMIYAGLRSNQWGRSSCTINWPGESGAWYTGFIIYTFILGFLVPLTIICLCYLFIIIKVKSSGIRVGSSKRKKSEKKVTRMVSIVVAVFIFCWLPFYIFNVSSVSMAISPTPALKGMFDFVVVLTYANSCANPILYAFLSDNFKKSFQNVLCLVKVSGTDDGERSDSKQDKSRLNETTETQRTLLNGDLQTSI
Somatostatin receptor type 5, sequence (P35346 whole entry): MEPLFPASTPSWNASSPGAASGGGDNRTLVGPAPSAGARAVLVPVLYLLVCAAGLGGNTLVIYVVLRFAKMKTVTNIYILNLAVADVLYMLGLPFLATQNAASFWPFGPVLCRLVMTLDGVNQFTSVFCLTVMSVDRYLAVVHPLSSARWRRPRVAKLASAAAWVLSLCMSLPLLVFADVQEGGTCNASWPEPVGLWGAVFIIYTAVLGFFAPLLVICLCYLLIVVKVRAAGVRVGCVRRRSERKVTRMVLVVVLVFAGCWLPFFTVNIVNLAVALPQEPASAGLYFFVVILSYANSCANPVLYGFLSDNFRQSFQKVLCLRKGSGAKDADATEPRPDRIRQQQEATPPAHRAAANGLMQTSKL

**Q.** With `C[C@@H](O)[C@@H]1NC(=O)[C@H](CCN)NC(=O)[C@@H](Cc2c[nH]c3ccccc23)NC(=O)[C@H](Cc2cccnc2)NC(=O)[C@H](NC(=O)[C@@H](N)Cc2ccc(Cl)cc2)CSSC[C@@H](C(=O)N[C@@H](Cc2ccc3ccccc3c2)C(N)=O)NC1=O` as the compound, how does the Ki ([1]; cho) read?
**A.** > 1000 nM

**Q.** What about the Ki ([2]; cho) of the same compound?
**A.** > 1000 nM

**Q.** And the Ki [3]?
**A.** > 1000 nM

**Q.** And the Ki ([4]; cho)?
**A.** 317 nM

**Q.** What about the Ki ([5]; cho) of the same compound?
**A.** 23.6 nM

**Q.** `C[C@@H](O)[C@@H]1NC(=O)[C@H](CCCCN)N(C)C(=O)[C@@H](Cc2c[nH]c3ccccc23)NC(=O)[C@H](Cc2cccnc2)NC(=O)[C@H](NC(=O)[C@@H](N)Cc2ccc(C(F)(F)F)cc2)CSSC[C@@H](C(=O)N[C@@H](Cc2ccc3ccccc3c2)C(N)=O)NC1=O` (H-[Phe(4-CF3)][dC][3Pal][dW][NMeK]TC[2Nal]-NH2; disulfide 2-7) was tested. Which Ki [1] did it give?
**A.** > 1000 nM

**Q.** What about the Ki [2] of the same compound?
**A.** 1250 nM

**Q.** What about the Ki [4] of the same compound?
**A.** 11.3 nM

**Q.** What about the Ki [5] of the same compound?
**A.** 40.2 nM

**Q.** Which IC50 (Somatostatin receptor) does the source give for `CN[C@@H](Cc1ccc(Cl)cc1)C(=O)N[C@H]1CSSC[C@H](C(=O)N[C@@H](Cc2ccc3ccccc3c2)C(N)=O)NC(=O)[C@@H]([C@H](C)O)NC(=O)[C@H](CCCCN)NC(=O)[C@@H](Cc2c[nH]c3ccccc23)NC(=O)[C@H](Cc2cccnc2)NC1=O` here?
**A.** 7.8 nM

**Q.** `C[C@H](O)[C@H]1NC(=O)[C@H](CCCCN)N(C)C(=O)[C@@H](Cc2c[nH]c3ccccc23)N(C)C(=O)[C@H](Cc2cccnc2)NC(=O)[C@@H](NC(=O)[C@@H](N)Cc2ccc(Cl)cc2)CSSC[C@H](C(=O)N[C@@H](Cc2ccc3ccccc3c2)C(N)=O)NC1=O` was tested. Which IC50 (Somatostatin receptor) did it give?
**A.** 2.5 nM
